Legend:
[1] = Ratio of proximal to distal depolarizations determined in rat at 10 mg/kg; assay type: functional
Outline: (§1)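 Rats; cortical spreading depression evoked by 10 min application of crystalline KCl to a small parietal cortex region. Compound given intragastrically in PEG 400 vehicle. Depolarizations counted in proximal and distal leads per animal; proximal/distal ratio calculated per group. Group mean ± SEM; Kruskal–Wallis with Dunn's posttest.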

[2] = target: Potassium voltage-gated channel subfamily KQT member 2 (Mus musculus, UniProt Q9Z351); assay: Induced current in Xenopus laevis oocytes expressing cloned mKCNQ2 channels; assay type: functional, cell-based, Oocyte
Potassium voltage-gated channel subfamily KQT member 2, sequence (Q9Z351 whole entry): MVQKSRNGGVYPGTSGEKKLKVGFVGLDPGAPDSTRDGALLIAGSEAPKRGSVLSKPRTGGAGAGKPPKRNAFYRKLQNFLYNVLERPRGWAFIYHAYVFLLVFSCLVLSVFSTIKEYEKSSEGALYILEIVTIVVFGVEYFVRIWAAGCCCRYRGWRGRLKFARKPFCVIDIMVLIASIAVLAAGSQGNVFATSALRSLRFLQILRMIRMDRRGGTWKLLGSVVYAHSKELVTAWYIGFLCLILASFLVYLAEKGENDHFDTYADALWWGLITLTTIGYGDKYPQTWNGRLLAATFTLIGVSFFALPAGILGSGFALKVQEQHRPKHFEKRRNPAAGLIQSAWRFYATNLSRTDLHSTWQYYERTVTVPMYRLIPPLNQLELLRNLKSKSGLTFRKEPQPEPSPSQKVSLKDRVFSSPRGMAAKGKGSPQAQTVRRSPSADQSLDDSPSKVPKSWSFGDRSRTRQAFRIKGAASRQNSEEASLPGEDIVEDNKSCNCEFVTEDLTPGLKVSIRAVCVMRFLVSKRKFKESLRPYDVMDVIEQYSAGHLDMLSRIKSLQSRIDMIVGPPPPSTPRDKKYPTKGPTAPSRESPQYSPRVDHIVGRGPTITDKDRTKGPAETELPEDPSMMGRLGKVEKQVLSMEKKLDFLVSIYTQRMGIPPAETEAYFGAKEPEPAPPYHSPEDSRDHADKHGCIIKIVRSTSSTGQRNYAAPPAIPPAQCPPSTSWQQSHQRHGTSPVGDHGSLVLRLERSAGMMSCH
Outline: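 Two-electrode voltage clamp of Xenopus laevis oocytes expressing cloned mKCNQ2; outward current at -40 mV expressed as percent of compound-free control; concentration–response fit for EC50, n = 4–7 oocytes.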

[3] = Ratio of proximal to distal depolarizations determined in rat at 30 mg/kg; assay type: functional; outline: as §1
Rattus norvegicus [4] = assay: Ability to reduce the total number of proximal depolarizations was tested in rat parietal cortex at 3 mg/kg, ig; assay type: functional; conditions: route intragastric; outline: as §1
[5] = Half-life determined at 1 mg/kg, iv, in dog; assay type: ADME, organism-based, Canis lupus familiaris; parameters: dose 1 mg/kg; conditions: in vivo
Outline: (§2)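 Beagle dogs (n = 3), 1 mg/kg iv as a solution in 50% PEG-400/50% H2O; plasma pharmacokinetics giving clearance, half-life and steady-state volume of distribution.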

[6] = tmax determined dog at 3 mg/kg, po; assay type: ADME, organism-based, Canis lupus familiaris; parameters: dose 3 mg/kg, route oral; conditions: in vivo
Outline: (§3)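 Beagle dogs (n = 3), oral solution at 3 mg/kg in 50% PEG-400/50% H2O, with iv reference at 1 mg/kg; tmax and oral bioavailability derived.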

[7] = target: Potassium voltage-gated channel subfamily KQT member 2 (Mus musculus) (UniProt Q9Z351); assay: Threshold for augmenting KCNQ2 current in HEK 293 stable cell line expressing mKCNQ2 channel; assay type: functional, cell-based; conditions: HEK293
Potassium voltage-gated channel subfamily KQT member 2 (Mus musculus), sequence (Q9Z351 whole entry, the tested form may be a part): as the sequence (Q9Z351 whole entry) above
Outline: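 HEK 293 cells stably expressing mKCNQ2, voltage-clamped at -40 mV; compound applied by local superfusion at increasing concentrations, then washed with compound-free saline; concentration–response from three cells with logistic fit.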

[8] = Ratio of proximal to distal depolarizations determined in rat at 3 mg/kg; assay type: functional; outline: as §1
[9] = Volume of distribution was determined in rat at 5 mg/kg, iv; assay type: ADME, organism-based; parameters: dose 5 mg/kg, route intravenous; conditions: in vivo, read-out: Vdss
Outline: (§4)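 Sprague–Dawley rats (n = 3), 5 mg/kg iv as a solution in 90% PEG-400/10% Tween 80; plasma pharmacokinetics giving clearance, half-life and steady-state volume of distribution.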

[10] = Clearance rate determined at 5 mg/kg, iv, in rat; assay type: ADME, organism-based; parameters: dose 5 mg/kg; conditions: in vivo; outline: as §4
[11] = tmax determined rat at 11 mg/kg, po; assay type: ADME, organism-based; parameters: dose 11 mg/kg, route oral; conditions: in vivo
[12] = target: Voltage-gated potassium channel, KQT; KCNQ2(Kv7.2)/KCNQ3(Kv7.3) (Homo sapiens, UniProt O43525+O43526); assay: Effect on resting membrane potential in SH-SY5Y human neuroblastoma cells expressing native KCNQ channels
Voltage-gated potassium channel, KQT; KCNQ2(Kv7.2)/KCNQ3(Kv7.3), sequence (O43526 whole entry): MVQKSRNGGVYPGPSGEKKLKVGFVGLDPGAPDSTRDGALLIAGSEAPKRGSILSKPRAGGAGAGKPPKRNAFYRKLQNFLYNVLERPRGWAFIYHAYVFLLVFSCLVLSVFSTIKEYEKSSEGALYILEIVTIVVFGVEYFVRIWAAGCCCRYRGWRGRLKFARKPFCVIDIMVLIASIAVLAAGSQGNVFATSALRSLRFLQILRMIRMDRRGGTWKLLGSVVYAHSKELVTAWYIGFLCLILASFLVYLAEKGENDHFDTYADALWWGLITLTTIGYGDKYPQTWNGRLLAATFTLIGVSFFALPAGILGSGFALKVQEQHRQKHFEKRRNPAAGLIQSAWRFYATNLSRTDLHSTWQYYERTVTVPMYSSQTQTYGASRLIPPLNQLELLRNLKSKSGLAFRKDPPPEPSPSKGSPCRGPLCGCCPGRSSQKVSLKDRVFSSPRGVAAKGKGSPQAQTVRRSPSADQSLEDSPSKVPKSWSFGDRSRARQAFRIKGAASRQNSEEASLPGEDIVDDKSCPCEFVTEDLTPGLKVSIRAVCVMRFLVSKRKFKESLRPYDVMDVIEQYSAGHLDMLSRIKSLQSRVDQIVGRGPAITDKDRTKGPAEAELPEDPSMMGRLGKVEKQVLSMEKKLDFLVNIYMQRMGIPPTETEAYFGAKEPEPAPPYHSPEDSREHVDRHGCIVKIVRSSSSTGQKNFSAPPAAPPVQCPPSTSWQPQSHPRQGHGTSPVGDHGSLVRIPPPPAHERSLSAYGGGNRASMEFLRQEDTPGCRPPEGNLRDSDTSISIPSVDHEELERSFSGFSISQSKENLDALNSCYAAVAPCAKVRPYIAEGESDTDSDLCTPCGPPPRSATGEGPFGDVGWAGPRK
Voltage-gated potassium channel, KQT; KCNQ2(Kv7.2)/KCNQ3(Kv7.3), sequence (O43525 whole entry): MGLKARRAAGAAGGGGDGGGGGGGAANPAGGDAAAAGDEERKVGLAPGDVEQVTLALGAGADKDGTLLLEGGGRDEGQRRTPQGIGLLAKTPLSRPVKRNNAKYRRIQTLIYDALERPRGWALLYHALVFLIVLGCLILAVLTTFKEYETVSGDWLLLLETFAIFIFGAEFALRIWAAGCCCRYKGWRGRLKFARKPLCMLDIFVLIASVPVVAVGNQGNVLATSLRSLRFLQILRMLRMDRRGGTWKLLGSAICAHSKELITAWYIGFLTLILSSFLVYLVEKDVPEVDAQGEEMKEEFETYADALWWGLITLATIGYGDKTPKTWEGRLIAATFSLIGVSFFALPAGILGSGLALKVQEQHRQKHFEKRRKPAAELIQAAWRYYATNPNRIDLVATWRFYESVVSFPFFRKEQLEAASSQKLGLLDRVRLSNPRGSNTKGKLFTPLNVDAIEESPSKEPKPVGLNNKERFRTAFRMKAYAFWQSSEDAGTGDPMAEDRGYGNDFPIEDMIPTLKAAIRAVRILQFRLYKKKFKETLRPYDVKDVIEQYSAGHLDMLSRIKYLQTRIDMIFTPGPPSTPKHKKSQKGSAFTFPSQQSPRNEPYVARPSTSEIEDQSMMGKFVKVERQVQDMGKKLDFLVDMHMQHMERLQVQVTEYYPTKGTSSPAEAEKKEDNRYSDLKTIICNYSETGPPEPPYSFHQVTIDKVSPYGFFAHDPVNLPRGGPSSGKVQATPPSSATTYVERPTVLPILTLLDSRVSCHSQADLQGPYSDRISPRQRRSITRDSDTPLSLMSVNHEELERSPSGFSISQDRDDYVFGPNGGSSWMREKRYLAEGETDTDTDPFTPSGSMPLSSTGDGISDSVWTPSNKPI

Rattus norvegicus [13] = assay: Ability to reduce the total number of proximal depolarizations was tested in rat parietal cortex at 30 mg/kg, ig; assay type: functional; conditions: route intragastric; outline: as §1
[14] = Percentage oral bioavailability determined in rat; assay type: ADME, organism-based; conditions: in vivo, read-out: Bioavailabiility
[15] = Ratio of concentration of compound in brain to the concentration in plasma; conditions: brain and plasma, B/P ratio
[16] = Percentage oral bioavailability determined in dog; assay type: ADME, organism-based, Canis lupus familiaris; conditions: in vivo, read-out: Bioavailabiility; outline: as §3
Rattus norvegicus [17] = assay: Ability to reduce the total number of proximal depolarizations was tested in rat parietal cortex at 10 mg/kg, ig; assay type: functional; conditions: route intragastric; outline: as §1
[18] = Clearance rate determined at 1 mg/kg, iv, in dog; assay type: ADME, organism-based, Canis lupus familiaris; parameters: dose 1 mg/kg; conditions: in vivo; outline: as §2
[19] = Half-life determined at 5 mg/kg, iv, in rat; assay type: ADME, organism-based; parameters: dose 5 mg/kg; conditions: in vivo; outline: as §4
[20] = Volume of distribution was determined in dog at 1 mg/kg, iv; assay type: ADME, organism-based, Canis lupus familiaris; parameters: dose 1 mg/kg, route intravenous; conditions: in vivo, read-out: Vdss; outline: as §2
[21] = Concentration determined in rat plasma after 6 hr; assay type: ADME, organism-based
Outline: (§5)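 Sprague–Dawley rats (n = 3) dosed po at 20 mg/kg as a solution in 100% PEG-400; brain and plasma sampled at 6 h.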

[22] = Concentration determined in rat brain after 6 hr; assay type: ADME, organism-based; outline: as §5

EC50 [2]: 6 µM
half-life [5]: 3 h
Tmax [6]: 0.5 h
Concentration [7]: 300 nM
Vd [9]: 2.5 L/kg
clearance [10]: 41 mL/min/kg
Tmax [11]: 5 h
EC50 [12]: 0.69 µM
bioavailability [14]: 93%
Kp [15]: 0.78
bioavailability [16]: 100%
clearance [18]: 12.7 mL/min/kg
half-life [19]: 2.1 h
Vd [20]: 3 L/kg
concentration at 6 h [21]: 804 ng/mL
concentration at 6 h [22]: 631 ng/g
SMILES: C[C@H](NC(=O)/C=C/c1ccccc1)c1cccc(N2CCOCC2)c1
P/D [1]: 1.15
P/D [3]: 1.22
No. of depolarizations (Rattus norvegicus [4]): 36
P/D [8]: 1.1
No. of depolarizations (Rattus norvegicus [13]): 23
No. of depolarizations (Rattus norvegicus [17]): 25
